The record followed here is ChEMBL document CHEMBL4350995, “Synthesis and antiproliferative activity of culicinin D analogues containing simplified AHMOD-based residues” (Eur J Med Chem, 2019).

Numbered stars: 1 amine (or outer) side, 2 acyl side, 3 side chain; on linkers, the order of the positions; unused ones are H or OH. Square brackets hold non-standard residues; d marks the D form. Peptide text beside a SMILES is read from it. * marks the point of attachment. X3 = CCC(=O)C[C@@H](O)C[C@@H](C)C[C@H](N[*:1])C(=O)[*:2]; X8 = CCC(=O)C[C@H](O)C[C@@H](C)C[C@H](N[*:1])C(=O)[*:2]; X2 = CCCC[C@@H](O)C[C@@H](C)C[C@H](N[*:1])C(=O)[*:2]; X6 = CCCC[C@H](O)C[C@@H](C)C[C@H](N[*:1])C(=O)[*:2]; X4 = CCCCCCCC[C@@H](C)C[C@H](N[*:1])C(=O)[*:2]; Nva(5-pentanoyl) = CCCCC(=O)CCC[C@H](N)C(=O)O; X1 = CCCCCC[C@@H](C)C[C@H](N[*:1])C(=O)[*:2]; NH((S)CH(Me)CH2NHC2H4OH) = C[C@@H](CNCCO)N*; X9 = CCC(=O)CC(O)CCC[C@H](N[*:1])C(=O)[*:2]; X5 = CCCCCCC(=O)CCC[C@H](N[*:1])C(=O)[*:2]; Gly(decyl) = CCCCCCCCCC[C@H](N)C(=O)O; X7 = O=C([C@H](CCCCO)N[*:1])[*:2]; Aoc(2) = CCCCCC[C@H](N)C(=O)O; hSer = N[C@@H](CCO)C(=O)O; Aib = CC(C)(N)C(=O)O; Butyryl = CCCC(=O)*; βAla = NCCC(=O)O Bounds are passed on as bounds.

Holding throughout (format): functional, cell-based
One assay relates to T47D. The assay can be described thus: Antiproliferative activity against human T47D cells incubated for 5 days by SRB assay. As to conditions: 120 h. In short, it runs like this: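 Cells were grown in RPMI + 10% FCS (37 °C, 5% CO2, STR-authenticated, <3 months passage) and seeded at 1500 cells/well. After overnight attachment they received 3-fold serial dilutions (30 mM DMSO stock) in duplicate for 5 days. Total cells were measured by sulphorhodamine B staining. IC50 was interpolated from a 4-parameter logistic fit against same-plate untreated controls. Values are mean ± SEM, n = 2–3.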

For another assay, the system named is MDA-MB-468. The experiment in a line: Antiproliferative activity against human MDA-MB-468 cells incubated for 5 days by SRB assay. The settings on record: MDA-MB-468, 120 h. The method, boiled down:
(§1)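 STR-authenticated cells, <3 months passage, in DMEM + 10% FCS at 37 °C, 5% CO2, were seeded at 2000 cells/well and attached overnight. They were then exposed in duplicate to 3-fold serial dilutions from a 30 mM DMSO stock for 5 days. Staining was with sulphorhodamine B. IC50 was interpolated from 4-parameter logistic fits versus peptide-free controls on the same plate. Values are mean ± SEM, n = 2–3 independent experiments.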
A general note: In SRB staining, fixed cells bind dye roughly in proportion to their protein.

The subject of a further assay is NCI-H460. The experiment in a line: Antiproliferative activity against human NCI-H460 cells incubated for 5 days by SRB assay. The settings on record: NCI-H460, 120 h. The method, boiled down: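 Cultured in alpha MEM + 5% FCS, 37 °C, 5% CO2; STR-authenticated, <3 months passage. Seeded at 300 cells/well and attached overnight, then given duplicate 3-fold serial dilutions of peptide (30 mM DMSO stock) for 5 days. Read-out was sulphorhodamine B staining. IC50 was interpolated from a 4-parameter logistic fit versus peptide-free controls. Values are mean ± SEM of 2–3 independent experiments.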

The subject of a further assay is SK-BR-3. The assay can be described thus: Antiproliferative activity against human SKBR3 cells incubated for 5 days by SRB assay. As to conditions: SK-BR-3, 120 h. In short, it runs like this: as §1

Take `CCCCCCC(=O)CCC[C@H](NC(=O)[C@@H]1CCCN1C(=O)CCC)C(=O)NC(C)(C)C(=O)NC(C)(C)C(=O)N[C@@H](C[C@H](C)CCCCCC)C(=O)N[C@@H](CC(C)C)C(=O)NC(C)(C)C(=O)N[C@@H](CC(C)C)C(=O)NCCC(=O)N[C@@H](C)CNCCO` (Butyryl-P[X5][Aib][Aib][X1]L[Aib]L[βAla]-{NH((S)CH(Me)CH2NHC2H4OH)}): the IC50 worked out at 6 nM in the assay with T47D, 8 nM in the assay with MDA-MB-468, 5 nM with NCI-H460 and 18 nM in the assay with SK-BR-3.
The like results for `CCCCCC[C@@H](C)C[C@H](NC(=O)C(C)(C)NC(=O)C(C)(C)NC(=O)[C@H](C[C@H](C)C[C@H](O)CCCC)NC(=O)[C@@H]1CCCN1C(=O)CCC)C(=O)N[C@@H](CC(C)C)C(=O)NC(C)(C)C(=O)N[C@@H](CC(C)C)C(=O)NCCC(=O)N[C@@H](C)CNCCO` (Butyryl-P[X2][Aib][Aib][X1]L[Aib]L[βAla]-{NH((S)CH(Me)CH2NHC2H4OH)}) were, in that order, 197 nM, 111 nM, 126 nM and 327 nM.
Consider `CCCCCC[C@@H](C)C[C@H](NC(=O)C(C)(C)NC(=O)C(C)(C)NC(=O)[C@H](CCCC(O)CCCC)NC(=O)[C@@H]1CCCN1C(=O)CCC)C(=O)N[C@@H](CC(C)C)C(=O)NC(C)(C)C(=O)N[C@@H](CC(C)C)C(=O)NCCC(=O)N[C@@H](C)CNCCO` (mixture of isomers), for which the IC50 with T47D worked out at 8 nM; with MDA-MB-468, 20 nM; in the assay with NCI-H460, 8 nM; in the assay on SK-BR-3, 100 nM.
`CCCCCC[C@@H](C)C[C@H](NC(=O)C(C)(C)NC(=O)C(C)(C)NC(=O)[C@H](CCCCN)NC(=O)[C@@H]1CCCN1C(=O)CCC)C(=O)N[C@@H](CC(C)C)C(=O)NC(C)(C)C(=O)N[C@@H](CC(C)C)C(=O)NCCC(=O)N[C@@H](C)CNCCO` (Butyryl-PK[Aib][Aib][X1]L[Aib]L[βAla]-{NH((S)CH(Me)CH2NHC2H4OH)}): the IC50 in the assay with T47D, in the assay with MDA-MB-468, in the assay on NCI-H460 and in the assay on SK-BR-3 was more than 1000 nM throughout.
Consider `CCCCCC[C@@H](C)C[C@H](NC(=O)C(C)(C)NC(=O)C(C)(C)NC(=O)[C@H](C[C@H](C)C[C@@H](O)CC(=O)CC)NC(=O)[C@@H]1CCCN1C(=O)CCC)C(=O)N[C@@H](CC(C)C)C(=O)NC(C)(C)C(=O)N[C@@H](CC(C)C)C(=O)NCCC(=O)N[C@@H](C)CNCCO` (Butyryl-P[X8][Aib][Aib][X1]L[Aib]L[βAla]-{NH((S)CH(Me)CH2NHC2H4OH)}), for which the IC50 was 5 nM in the assay on T47D, 8 nM in the assay on MDA-MB-468, 5 nM in the assay on NCI-H460 and 32 nM in the assay with SK-BR-3.
For the compound `CCCCCC[C@@H](C)C[C@H](NC(=O)C(C)(C)NC(=O)C(C)(C)NC(=O)[C@H](CCCC(O)CC(=O)CC)NC(=O)[C@@H]1CCCN1C(=O)CCC)C(=O)N[C@@H](CC(C)C)C(=O)NC(C)(C)C(=O)N[C@@H](CC(C)C)C(=O)NCCC(=O)N[C@@H](C)CNCCO` (stereo partly drawn) (Butyryl-P[X9][Aib][Aib][X1]L[Aib]L[βAla]-{NH((S)CH(Me)CH2NHC2H4OH)}), the IC50 in the assay on T47D turned out to be 80 nM; in the assay on MDA-MB-468 it was 70 nM; in the assay with NCI-H460 it was 190 nM; in the assay with SK-BR-3 it was 500 nM.
The matching figures for `CCCCCC[C@@H](C)C[C@H](NC(=O)C(C)(C)NC(=O)C(C)(C)NC(=O)[C@H](C[C@H](C)C[C@@H](O)CCCC)NC(=O)[C@@H]1CCCN1C(=O)CCC)C(=O)N[C@@H](CC(C)C)C(=O)NC(C)(C)C(=O)N[C@@H](CC(C)C)C(=O)NCCC(=O)N[C@@H](C)CNCCO` (Butyryl-P[X6][Aib][Aib][X1]L[Aib]L[βAla]-{NH((S)CH(Me)CH2NHC2H4OH)}): 264 nM, 297 nM, 234 nM and more than 500 nM.
The like results for `CCCCCC[C@@H](C)C[C@H](NC(=O)C(C)(C)NC(=O)C(C)(C)NC(=O)[C@H](CO)NC(=O)[C@@H]1CCCN1C(=O)CCC)C(=O)N[C@@H](CC(C)C)C(=O)NC(C)(C)C(=O)N[C@@H](CC(C)C)C(=O)NCCC(=O)N[C@@H](C)CNCCO` (Butyryl-PS[Aib][Aib][X1]L[Aib]L[βAla]-{NH((S)CH(Me)CH2NHC2H4OH)}) were, in that order, 66 nM, 74 nM, 127 nM and more than 500 nM.
The matching figures for `CCCCCC[C@@H](C)C[C@H](NC(=O)C(C)(C)NC(=O)C(C)(C)NC(=O)[C@H](CCO)NC(=O)[C@@H]1CCCN1C(=O)CCC)C(=O)N[C@@H](CC(C)C)C(=O)NC(C)(C)C(=O)N[C@@H](CC(C)C)C(=O)NCCC(=O)N[C@@H](C)CNCCO` (Butyryl-P[hSer][Aib][Aib][X1]L[Aib]L[βAla]-{NH((S)CH(Me)CH2NHC2H4OH)}): 20 nM, 30 nM, 30 nM and 108 nM.
Take `CCCCCCCCCC[C@H](NC(=O)[C@@H]1CCCN1C(=O)CCC)C(=O)NC(C)(C)C(=O)NC(C)(C)C(=O)N[C@@H](C[C@H](C)CCCCCC)C(=O)N[C@@H](CC(C)C)C(=O)NC(C)(C)C(=O)N[C@@H](CC(C)C)C(=O)NCCC(=O)N[C@@H](C)CNCCO` (Butyryl-P[Gly(decyl)][Aib][Aib][X1]L[Aib]L[βAla]-{NH((S)CH(Me)CH2NHC2H4OH)}): the IC50 with T47D was 232 nM; in the assay on MDA-MB-468, 59 nM; in the assay with NCI-H460, 382 nM; with SK-BR-3, 280 nM.
The like results for `CCCCCC[C@@H](C)C[C@H](NC(=O)C(C)(C)NC(=O)C(C)(C)NC(=O)[C@H](CCCC(=O)CCCC)NC(=O)[C@@H]1CCCN1C(=O)CCC)C(=O)N[C@@H](CC(C)C)C(=O)NC(C)(C)C(=O)N[C@@H](CC(C)C)C(=O)NCCC(=O)N[C@@H](C)CNCCO` (Butyryl-P[Nva(5-pentanoyl)][Aib][Aib][X1]L[Aib]L[βAla]-{NH((S)CH(Me)CH2NHC2H4OH)}) were, in that order, 10 nM, 10 nM, 10 nM and 30 nM.
As to `CCCCCC[C@@H](C)C[C@H](NC(=O)C(C)(C)NC(=O)C(C)(C)NC(=O)[C@H](CC(C)C)NC(=O)[C@@H]1CCCN1C(=O)CCC)C(=O)N[C@@H](CC(C)C)C(=O)NC(C)(C)C(=O)N[C@@H](CC(C)C)C(=O)NCCC(=O)N[C@@H](C)CNCCO` (Butyryl-PL[Aib][Aib][X1]L[Aib]L[βAla]-{NH((S)CH(Me)CH2NHC2H4OH)}), the IC50 in the assay with T47D came to 70 nM; with MDA-MB-468, 90 nM; in the assay with NCI-H460, 130 nM; with SK-BR-3, 280 nM.
The matching figures for `CCCCCC[C@@H](C)C[C@H](NC(=O)C(C)(C)NC(=O)C(C)(C)NC(=O)[C@H](CCCCO)NC(=O)[C@@H]1CCCN1C(=O)CCC)C(=O)N[C@@H](CC(C)C)C(=O)NC(C)(C)C(=O)N[C@@H](CC(C)C)C(=O)NCCC(=O)N[C@@H](C)CNCCO` (Butyryl-P[X7][Aib][Aib][X1]L[Aib]L[βAla]-{NH((S)CH(Me)CH2NHC2H4OH)}): 14 nM, 25 nM, 28 nM and 59 nM.
The matching figures for `CCCCCC[C@@H](C)C[C@H](NC(=O)C(C)(C)NC(=O)C(C)(C)NC(=O)[C@H](CCCCCC)NC(=O)[C@@H]1CCCN1C(=O)CCC)C(=O)N[C@@H](CC(C)C)C(=O)NC(C)(C)C(=O)N[C@@H](CC(C)C)C(=O)NCCC(=O)N[C@@H](C)CNCCO` (Butyryl-P[Aoc(2)][Aib][Aib][X1]L[Aib]L[βAla]-{NH((S)CH(Me)CH2NHC2H4OH)}): 170 nM, 140 nM, 190 nM and 240 nM.
For `CCCCCC[C@@H](C)C[C@H](NC(=O)C(C)(C)NC(=O)C(C)(C)NC(=O)[C@H](C[C@H](C)C[C@H](O)CC(=O)CC)NC(=O)[C@@H]1CCCN1C(=O)CCC)C(=O)N[C@@H](CC(C)C)C(=O)NC(C)(C)C(=O)N[C@@H](CC(C)C)C(=O)NCCC(=O)N[C@@H](C)CNCCO` (Butyryl-P[X3][Aib][Aib][X1]L[Aib]L[βAla]-{NH((S)CH(Me)CH2NHC2H4OH)}), the IC50 in the assay on T47D amounted to 7 nM; in the assay on MDA-MB-468 it was 11 nM; in the assay on NCI-H460, 8 nM; with SK-BR-3, 35 nM.
For the compound `CCCCCCCC[C@@H](C)C[C@H](NC(=O)[C@@H]1CCCN1C(=O)CCC)C(=O)NC(C)(C)C(=O)NC(C)(C)C(=O)N[C@@H](C[C@H](C)CCCCCC)C(=O)N[C@@H](CC(C)C)C(=O)NC(C)(C)C(=O)N[C@@H](CC(C)C)C(=O)NCCC(=O)N[C@@H](C)CNCCO` (Butyryl-P[X4][Aib][Aib][X1]L[Aib]L[βAla]-{NH((S)CH(Me)CH2NHC2H4OH)}), the half-inhibitory concentration (IC50) came to 31 nM in the assay with T47D, 40 nM in the assay with MDA-MB-468, 37 nM in the assay on NCI-H460 and 236 nM in the assay with SK-BR-3.

What is called IC50 is the midpoint of a concentration-inhibition curve. High values mean a need for much substance, low ones inhibition by little substance.
